{
  "source": "ChEMBL document CHEMBL5705901",
  "about": "“Exploiting selective BCL-2 family inhibitors to dissect cell survival dependencies and define improved strategies for cancer therapy” (Sci Transl Med, 2015)",
  "key": {"[1]": {"test": "Toxicity in Sprague-Dawley rat assessed as inhibition of granulopoiesis by measuring reduction in neutrophil count at 7 mg/kg, po administered daily for 5 days measured on day 6 by microscopic analysis relative to control", "type": "organism-based", "settings": "in vivo, 144 h, time 6 day", "in_short": "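Male Sprague-Dawley rats, n = 10 per group: docetaxel 5 mg/kg i.v. once, or oral inhibitor daily for 5 days (30, 50 or 7 mg/kg depending on agent), alone or combined with docetaxel, against vehicles. Total neutrophil and platelet counts in blood collected on day 6; Tukey-Kramer test versus vehicle.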"}, "[2]": {"test_system": "NCI-H747", "test": "Antitumor activity against human NCI-H747 cells xenografted in po dosed SCID-bg mouse assessed as tumor growth delay relative to control", "type": "functional", "in_short": "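Tumor volume-based endpoints. TGD = 100(T/C − 1), where T and C are the median times for the treated and control groups to reach 1 cm3. Groups were five mice for NCI-H747 and OVCAR-5 and eight for NCI-H358. Docetaxel was given intravenously and the test agent orally.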"}, "[3]": {"test_system": "OVCAR-5", "test": "Synergistic antitumor activity against human OVCAR-5 cells xenografted in po dosed SCID mouse assessed as maximum tumor growth inhibition in presence of docetaxel relative to control", "type": "functional", "in_short": "(§1)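 Xenografts dosed with oral inhibitor plus intravenous docetaxel. TGImax = 100(1 − Tv/Cv), from mean treated and control tumor volumes; TGD = 100(T/C − 1), from median times to reach 1 cm3. Group size 5 mice (NCI-H747, A549-FP3, EBC-1, OVCAR-5), 8 (NCI-H358), 10 (NCI-H1650).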"}, "[4]": {"test_system": "MDA-MB-231", "test": "Antitumor activity against LC3 positive human MDA-MB-231 cells xenografted in SCID mouse assessed as maximum tumor growth inhibition at 25 mg/kg, po administered daily for 14 days relative to control", "type": "functional", "settings": "MDA-MB-231, 336 h, time 14 day, read-out: TGI", "in_short": "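MDA-MB-231 LC3 metastatic breast cancer xenograft, 10 mice per group, with a vehicle control. Dosing: oral agent 25 mg/kg daily for 14 days; docetaxel 7.5 mg/kg iv once; combination gives both regimens. Mean tumor volumes tracked. TGImax = 100(1 − Tv/Cv) from mean treated vs control volumes. TGD = 100(T/C − 1) from median times to reach 1 cm3.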"}, "[5]": {"test_system": "EBC-1", "test": "Synergistic antitumor activity against human EBC-1 cells xenografted in po dosed SCID-bg mouse assessed as tumor growth delay in presence of docetaxel relative to control", "type": "functional", "in_short": "as §1"}, "[6]": {"test_system": "NCI-H358", "test": "Synergistic antitumor activity against human NCI-H358 cells xenografted in po dosed SCID mouse assessed as tumor growth delay in presence of docetaxel relative to control", "type": "functional", "in_short": "as §1"}, "[7]": {"test_system": "HCC1500", "test": "Induction of apoptosis in human HCC1500 cells assessed as accumulation of cells with sub-G0-G1 DNA content at 1 uM incubated for 48 hrs in presence of docetaxel by flow cytometric analysis", "type": "functional, cell-based"}, "[8]": {"test_system": "HCC1806", "test": "Induction of apoptosis in human HCC1806 cells assessed as accumulation of cells with sub-G0-G1 DNA content at 1 uM incubated for 48 hrs in presence of docetaxel by flow cytometric analysis", "type": "functional, cell-based"}, "[9]": {"test_system": "MX1", "test": "Induction of apoptosis in human MX1 cells assessed as accumulation of cells with sub-G0-G1 DNA content at 1 uM incubated for 48 hrs in presence of docetaxel by flow cytometric analysis", "type": "functional, cell-based"}, "[10]": {"test_system": "NCI-H661", "test": "Synergistic antiproliferative activity against human NCI-H661 cells assessed as reduction in cell viability by measuring bliss sum score incubated for 72 hrs in presence of docetaxel by CellTiter-Glo cell vaibility assay", "type": "functional"}, "[11]": {"test_system": "OVCAR-8", "test": "Synergistic antiproliferative activity against human OVCAR-8 cells assessed as reduction in cell viability by measuring bliss sum score incubated for 72 hrs in presence of docetaxel by CellTiter-Glo cell vaibility assay", "type": "functional"}, "[12]": {"test_system": "NCI-H1299", "test": "Synergistic antiproliferative activity against human NCI-H1299 cells assessed as reduction in cell viability by measuring bliss sum score incubated for 72 hrs in presence of docetaxel by CellTiter-Glo cell vaibility assay", "type": "functional"}},
  "note": "The source made the active and inactive calls. The calls are words filed in the database; no cut-off is given here.",
  "data": [
    {"smiles": "Cc1c(-c2ccc(N3CCc4cccc(C(=O)Nc5nc6ccccc6s5)c4C3)nc2C(=O)O)cnn1CC12CC3CC(CC(C3)C1)C2", "values": [
      {"measurement": "Activity", "setting": "[1]", "result": "Non-Toxic"},
      {"measurement": "Activity", "setting": "[2]", "result": 33, "unit": "%"},
      {"measurement": "TGI", "setting": "[3]", "result": 57, "unit": "%"},
      {"measurement": "inhibition in vivo at 25 mg/kg", "setting": "[4]", "result": 55, "unit": "%"},
      {"measurement": "Activity", "setting": "[5]", "result": 94, "unit": "%"},
      {"measurement": "Activity", "setting": "[6]", "result": 233, "unit": "%"}
    ]},
    {"smiles": "CC1(C)CCC(c2ccc(Cl)cc2)=C(CN2CCN(c3ccc(C(=O)NS(=O)(=O)c4ccc(N[C@H](CCN5CCOCC5)CSc5ccccc5)c(S(=O)(=O)C(F)(F)F)c4)cc3)CC2)C1", "note": "[NAVITOCLAX]", "values": [
      {"measurement": "Activity", "setting": "[7]", "result": "Active"},
      {"measurement": "Activity", "setting": "[8]", "result": "Active"},
      {"measurement": "Activity", "setting": "[9]", "result": "Active"}
    ]},
    {"smiles": "CN(C)CC#Cc1ccc(OCCCc2sc(N3CCc4cccc(C(=O)Nc5nc6ccccc6s5)c4C3)nc2C(=O)O)c(F)c1", "note": "[A-1155463]", "values": [
      {"measurement": "Activity_index", "setting": "[10]", "result": 94},
      {"measurement": "Activity_index", "setting": "[11]", "result": 159},
      {"measurement": "Activity_index", "setting": "[12]", "result": 302}
    ]}
  ]
}
